High-throughput results: PubChem, Johns Hopkins Ion Channel Center
Compounds with a hit are over-represented: about 3.7% of the library has one in this group of screens.
KCNQ1 act: potentiators or activators of KCNQ1 channel, primary screen, cell-based, thallium flux, high-throughput | B-score at 10 µM | Potassium voltage-gated channel subfamily KQT member 1 (Homo sapiens), P51787 | CHO-K1 KCNQ1, thallium flux FluxOR fluorescence; stronger effect = higher value | 0.35% of 310,000 active;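 active = fluorescence ratio B-score, a plate-corrected score, at least three library SD, with initial intensity B-score within 5 SD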
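Medium – assay buffer, equal DMSO in all wells · Material – CHO-K1 cell line with stable KCNQ1 potassium channel expression · Signal – kinetic FluxOR thallium fluorescence, 10-s 1-Hz baseline, 110-s post-stimulus read · Compound – single concentration per compound, DMSO matched to controls · Schedule – 37 °C overnight plating, 90-min dark dye load, 20-min compound pretreatment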
KCNQ1 inh: inhibitors of human KCNQ1 channel, primary screen, cell-based, thallium flux, high-throughput; AID 2642, 2010; B-score at 10 µM; CHO-K1 KCNQ1, FluxOR thallium flux fluorescence; stronger effect = higher value; Potassium voltage-gated channel subfamily KQT member 1 (Homo sapiens), P51787; 1.3% of 310,000 active;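 active = compounds whose thallium flux B-score, printed positive for inhibition, exceeds three library SD while starting fluorescence stays within three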;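 also: channel opened by potassium depolarization with thallium stimulus after 20 min compound exposure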
Kir21 inh: inhibitors of mouse Kir2.1 inward-rectifier potassium channel; B-score at 10 µM; AID 1672, 2009; HEK293-Kir2.1, FluxOR thallium flux fluorescence; stronger effect = lower value; 0.85% of 310,000 active;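 active = fluorescence ratio B-score at or below minus 3 SD of library scores, with starting-brightness B-score within 2 SD, cut at about -4.2 in these data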;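 also: channel flux triggered by added potassium and thallium sulfate stimulus; B-score of peak minus minimum fluorescence over baseline after thallium stimulus; more negative B-score means stronger Kir2.1 block with less thallium influx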
Target sequence (P35561 whole entry, looked up): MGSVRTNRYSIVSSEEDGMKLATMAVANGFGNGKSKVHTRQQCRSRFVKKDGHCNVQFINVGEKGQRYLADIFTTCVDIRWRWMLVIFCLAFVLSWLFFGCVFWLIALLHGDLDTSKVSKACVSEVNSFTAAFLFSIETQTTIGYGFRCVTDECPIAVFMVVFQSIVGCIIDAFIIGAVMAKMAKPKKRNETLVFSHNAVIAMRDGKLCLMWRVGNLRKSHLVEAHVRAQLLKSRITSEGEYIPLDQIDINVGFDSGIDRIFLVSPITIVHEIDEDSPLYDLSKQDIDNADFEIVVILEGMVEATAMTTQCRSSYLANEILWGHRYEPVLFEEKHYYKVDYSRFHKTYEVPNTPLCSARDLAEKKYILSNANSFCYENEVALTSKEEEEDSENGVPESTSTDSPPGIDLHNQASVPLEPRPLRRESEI
hERG protect: hERG rescue from dofetilide block, primary screen, cell-based, CHO-hERG, FluxOR thallium flux, dofetilide IC70. Voltage-gated inwardly rectifying potassium channel KCNH2 (Homo sapiens), Q12809. dofetilide IC70 present. activation (rescue from dofetilide block), less the hit threshold, % at 10 µM. 0.51% of 310,000 active. AID 1511, 2009;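 active = activation above the mean of controls blocked by dofetilide plus 5 SD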;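 also: thallium influx through hERG after potassium depolarization seen as dye fluorescence rise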
KCNK9 block: KCNK9 potassium channel inhibitors, primary screen, HEK293 cells, thallium flux | B-score at 10 µM | AID 488922, 2010 | 1.2% of 310,000 active | FluxOR thallium flux fluorescence; stronger effect = lower value;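 active = ratio B-score over 3 SD below the library mean, with starting fluorescence within 5 SD of its mean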;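 also: negative B-score means less thallium flux so channel inhibition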
Target sequence (Q9NPC2 whole entry, looked up): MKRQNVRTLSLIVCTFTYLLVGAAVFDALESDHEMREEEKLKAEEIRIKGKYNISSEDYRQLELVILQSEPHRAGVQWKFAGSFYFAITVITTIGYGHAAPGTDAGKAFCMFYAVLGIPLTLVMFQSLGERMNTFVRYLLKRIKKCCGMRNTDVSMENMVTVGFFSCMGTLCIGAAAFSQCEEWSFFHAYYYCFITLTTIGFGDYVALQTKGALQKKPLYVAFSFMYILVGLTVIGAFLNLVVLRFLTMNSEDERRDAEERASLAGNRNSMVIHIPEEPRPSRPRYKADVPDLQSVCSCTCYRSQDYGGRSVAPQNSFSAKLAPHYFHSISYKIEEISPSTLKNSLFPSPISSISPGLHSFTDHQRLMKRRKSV
KCNK3 inh: human KCNK3 channel inhibitors, primary screen, CHO cells, FluxOR thallium flux, B-score; Potassium channel subfamily K member 3 (Homo sapiens), O14649; FluxOR fluorescence; stronger effect = lower value; B-score at 10 µM; 0.84% of 340,000 active; AID 602410, 2012;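 active = B-score under library mean minus 4 SD, starting fluorescence ratio at most library mean plus 5 SD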;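 also: more negative B-score means stronger inhibition of thallium flux through KCNK3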
KCNQ1 block val: KCNQ1 potassium channel inhibitors, confirmation, cell-based, Tl flux, duplicate; shares compounds with KCNQ1 inh; KCNQ1 cell line, FluxOR thallium flux fluorescence; inhibition, % at 10 µM; 93% of 1,600 active;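 active = primary screen active, with duplicate mean exceeding buffer control mean plus 3 SD of buffer wells, cut at about 28% in these data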;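 also: 0% = buffer control ratio and 100% = XE991 inhibitor control ratio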
CHO Tl flux: thallium flux effects in parental CHO cells, counter-screen for KCNQ1 inhibitor project, cell-based, Tl flux; parental CHO-K1, FluxOR thallium flux fluorescence ratio; stronger effect = lower value; zero means no signal rise above baseline; fluorescence ratio (Tl flux) at 10 µM; 21% of 1,600 active; shares compounds with KCNQ1 inh; AID 588366, 2011;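 active = mean of duplicate thallium-flux fluorescence ratios in parental host cells more than 5 SD below the buffer control mean, cut at about 0.38 in these data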;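 also: ratio is peak minus minimum fluorescence divided by baseline fluorescence; actives read low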
KCNQ1 APC inh: KCNQ1 channel inhibitors, confirmation, orthogonal assay, cell-based, automated electrophysiology | shares compounds with KCNQ1 inh | KCNQ1-CHO cells, automated patch clamp current | calls only at 10 µM | 20% of 490 active | AID 624120, 2012;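 active = KCNQ1 current drop exceeding 3 SD of negative control wells, seen in both duplicate runs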;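 also: steady state current during a 2 s step from -80 to +40 mV; negative values mean current inhibition and positive values mean potentiation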
KCNQ2 inh: KCNQ2 channel inhibition, selectivity assay for KCNQ1 inhibitor project, cell-based; shares compounds with KCNQ1 inh; KCNQ2 cells, FluxOR thallium flux fluorescence; inhibition, % at 10 µM; 71% of 1,600 active; AID 651746, 2012;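 active = mean percent inhibition of the KCNQ2 thallium signal more than 5 SD above the buffer-only control wells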;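 also: KCNQ2 expressed in CHO cells; 0% = buffer control wells and 100% = XE-991 inhibitor control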
KCNQ1-KCNE1 inh: KCNQ1/KCNE1 channel inhibition, selectivity assay for KCNQ1 inhibitor project, CHO-K1 cells, thallium flux, FluxOR; inhibition, % at 10 µM; FluxOR thallium flux fluorescence; 77% of 1,600 active; shares compounds with KCNQ1 inh; AID 652147, 2013;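 active = mean percent inhibition of duplicate wells above the buffer-only control mean plus 3 SD of those controls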;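 also: 0% = buffer only wells and 100% = XE-991 inhibitor control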
KCNK9 block conf: KCNK9 potassium channel inhibitors, confirmation, HEK293 cells, thallium flux, duplicate; inhibition, % at 10 µM; FluxOR thallium flux fluorescence; shares compounds with KCNK9 block; 43% of 4,900 active; AID 492992, 2010;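 active = thallium signal inhibited by more than 5 SD of the compound-free buffer control wells, on both duplicate plates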;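 also: 0% = assay buffer control wells without compound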
Kir21 sel: mouse Kir2.1 channel inhibition, confirmation, selectivity assay for KCNK9 modulator project, cell-based, HEK293, thallium flux; 4% of 4,900 active; inhibition, % at 10 µM; Kir2.1 cells, FluxOR thallium flux fluorescence; shares compounds with KCNK9 block;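 active = thallium signal drop more than 5 SD beyond the mean of the no-compound control wells, seen in both duplicate plates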;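 also: signal is fluorescence rise after thallium addition divided by baseline fluorescence; plate controls were assay buffer only for no effect and full block by chlorpromazine control for full effect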
KCNK9 uninduced: thallium flux in non-induced HEK293 cells, confirmation, counter-screen for KCNK9 inhibitor project, cell-based, second counter screen, non-induced KCNK9-HEK293. 40% of 4,900 active. inhibition, % at 10 µM. AID 492997, 2010. FluxOR thallium flux. shares compounds with KCNK9 block;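 active = thallium signal drop beyond 5 SD of the untreated control mean, on both duplicate plates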;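 also: plate controls were buffer only IC0 wells for no effect and SID17386958 at its maximal inhibitory level for full effect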
An asterisk follows results filed as active; i = inactive; / = not tested or not shown; + = active, no number.

SMILES | KCNQ1 act | KCNQ1 inh | Kir21 inh | hERG protect | KCNK9 block | KCNK3 inh | KCNQ1 block val | CHO Tl flux | KCNQ2 inh | KCNQ1-KCNE1 inh | KCNK9 block conf | Kir21 sel | KCNK9 uninduced | others
Cc1c(C(=O)N(Cc2ccco2)Cc2cccs2)oc2ccccc12 | / | / | / | / | / | i | / | / | / | / | / | / | /
CCOC(=O)C(C)On1c(-c2ccccc2)nc2ccc([N+](=O)[O-])cc21 (centres undefined) | i | i | -1.4 | -16 | i | i | / | / | / | / | / | / | /
Cc1ccc(C(=O)c2ccc([N+](=O)[O-])cc2)cc1C | i | i | 1.7 | -9 | i | i | / | / | / | / | / | / | /
COc1ccc(CC(=O)NC(=S)NNC(=O)COc2c(C)cccc2C)cc1 | i | i | -0.93 | -5 | i | i | / | / | / | / | / | / | /
COC(=O)C(Cc1c[nH]c2ccccc12)NC(=O)C(=O)c1c[nH]c2ccccc12 (centres undefined) | i | 7* | 0.5 | -18 | -12* | i | 68* | 0.48 | 84%* | 108%* | i | i | i
Cc1cc(Cl)ccc1OC(C)C(=O)Nc1ccccc1N1CCOCC1 (centres undefined) | i | 6* | 0.76 | -5 | -9.3* | i | 88* | 0.32* | 101%* | 140%* | 38%* | 44%* | 46%*
O=C(c1nc2ccc(Cl)cn2c1CNCC[C@@H]1C[C@@H]2C=C[C@H]1C2)N1CCCCCCC1 | i | 9* | -5 | -14 | i | i | 98* | 0.47 | 82%* | 84%* | i | i | i | KCNQ1 APC inh=i
CCc1c(C#N)c(SCCC(=O)Nc2ccc(C)cc2)nc2c1C(=O)CC(C)(C)C2 | i | 7* | 0.04 | -12 | i | i | 93* | 0.52 | 83%* | 56%* | i | i | i | KCNQ1 APC inh=i
Cc1cccc2c1cnn2C(=O)CCC(=O)N1CC(C)CC(C)C1 (centres undefined) | i | 11* | 0.39 | -13 | i | i | 25* | 0.48 | 72%* | i | i | i | i
CN(C(=O)CSc1nc(-c2ccc(C(C)(C)C)cc2)c(C#N)c(=O)[nH]1)C1CCCCC1 | i | 7* | 1 | -15 | i | i | 54* | 0.42 | 79%* | i | i | i | 29%*
S=C(Nc1ccc(Cc2ccncc2)cc1)Nc1cccc(Cl)c1 | i | 8* | 0.39 | -10 | i | i | 68* | 0.51 | 86%* | 37%* | i | i | i
Cc1cc(C)nc(S/C=C/C(=O)c2ccc(F)cc2)n1 | i | i | -0.63 | -6 | i | / | / | / | / | / | / | / | /
Clc1ccc(Oc2nc(N3CCOCC3)nc(N3CCOCC3)n2)c(C2CCCCC2)c1 | i | 6* | -2.4 | -12 | i | i | 98* | 0.37* | 105%* | 91%* | i | i | i
c1cc2c(cc1-c1csc(NNC3=NCCCCC3)n1)OCCO2 | i | i | -0.11 | -5 | i | / | / | / | / | / | / | / | /
COc1ccc(NC(=O)CSCC(=O)Nc2ccc(C)c(S(=O)(=O)N3CCCCCC3)c2)cc1 | i | i | -0.87 | -16 | i | i | / | / | / | / | / | / | /
Cc1nc(NS(=O)(=O)c2ccc(Cl)s2)c2c3c(sc2n1)CCCC3 | i | 7* | 0.23 | -18 | i | i | 79* | 0.47 | i | 66%* | i | i | i
Cc1ccc(CN2CCN(/N=C/C=C/c3ccccc3[N+](=O)[O-])CC2)cc1 | i | i | -0.78 | -10 | i | i | / | / | / | / | i | i | i
Cn1cc(C(C[N+](=O)[O-])c2ccccc2)c2ccccc21 (centres undefined) | i | i | 0.13 | -14 | i | i | / | / | / | / | / | / | /
COc1ccc(CCCc2nnc(SCC(=O)Nc3cccc(C)c3)o2)cc1 | i | i | -0.16 | -4 | i | i | / | / | / | / | i | i | i
CC(NC(=O)c1cc(COc2ccc3ncccc3c2)on1)c1ccc(F)cc1 (centres undefined) | i | 10* | 0.14 | -26 | i | i | 108* | 0.44 | 92%* | 92%* | / | / | / | KCNQ1 APC inh=+
O=C(Nc1cc(Cl)cc2c1-c1ccc(Cl)cc1C2O)C(Cl)Cl (centres undefined) | / | / | / | / | / | i | / | / | / | / | / | / | /
Cc1ccccc1SCC(=O)N/N=C/c1ccc(F)cc1 | i | i | -0.83 | -7 | i | i | / | / | / | / | / | / | /
Cc1ccc(N2CCN(C(=O)c3cc(COc4c(C)cccc4C)on3)CC2)c(C)c1 | i | 7* | 1.2 | -20 | i | i | 86* | 0.39 | 113%* | 108%* | i | i | i
